Results on 14 compounds are retold here after ChEMBL document CHEMBL4373638, “Anthranilic amide and imidazobenzothiadiazole compounds disrupt Mycobacterium tuberculosis membrane potential” (Medchemcomm, 2019).

The source made the active and inactive calls. The rule behind the calls is not given here.

Data set [1] has as its system Mycobacterium tuberculosis. Briefly: Disruption of membrane potential loss in Mycobacterium tuberculosis H37Rv at < MBC concentration at pH 4.5 after 15 mins measured at pH 6.8 by DiOC2 probe based fluorescence assay. Type of data set: functional, organism-based.
The subject of data set [2] is Mycobacterium tuberculosis. Briefly: Disruption of membrane potential loss in Mycobacterium tuberculosis H37Rv at MBC concentration at pH 4.5 after 15 mins measured at pH 5.6 by DiOC2 probe based fluorescence assay. It counts as functional, organism-based. The procedure, abridged:
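Mid-log Mtb grown in 7H9-OADC-Tw, concentrated to OD590 ~1.0 in 7H9-Tw adjusted to assay pH (6.8 or 5.6), loaded with 15 μM DiOC2 for 20 min at RT, washed, then exposed to 2-fold serial dilutions for 15 min at RT; red (488/650 nm) to green (488/530 nm) fluorescence ratio; CCCP positive, DMSO vehicle controls; representative of two runs.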

For data set [3], the system named is HepG2. In words: Disruption of mitochondrial membrane potential in human HepG2 cells up to 200 uM after 30 mins by DiOC2 probe based fluorescence assay. It counts as ADME, cell-based. As to conditions: hepg2, 0.5 h.
Data set [4] has as its system Mycobacterium tuberculosis. In words: Antitubercular activity against Mycobacterium tuberculosis H37Rv infected in mouse RAW264.7 cells. Type of data set: functional, organism-based.
Data set [5] deals with RAW264.7. Briefly: Cytotoxicity against mouse RAW264.7 cells. Type of data set: cell-based.
Data set [6] has as its system HepG2. Briefly: Disruption of mitochondrial membrane potential in human HepG2 cells at less than IC50 concentration after 30 mins by DiOC2 probe based fluorescence assay. Type of data set: ADME, cell-based. As to conditions: hepg2, 0.5 h.
Data set [7] deals with Mycobacterium tuberculosis. Briefly: Antitubercular activity against non-replicating Mycobacterium tuberculosis H37Rv assessed as microbial killing at 145 to 290 uM at pH 5.5. It counts as functional, organism-based. As to conditions: TDE = time-dependent effect. The procedure, abridged: (§1)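 Non-replicating kill kinetics: late-log H37Rv (OD590 0.6–1.0) resuspended in phosphate citrate buffer with 0.05% tyloxapol, inoculated at ~10⁶ CFU mL⁻¹, compound added (2% DMSO final), incubated standing at 37 °C; aliquots plated for CFU every 7 days, plates counted after 4 weeks at 37 °C.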

The test system of data set [8] is Mycobacterium tuberculosis. In words: Antitubercular activity against non-replicating Mycobacterium tuberculosis H37Rv assessed as microbial killing at 130 to 260 uM at pH 5.5. Type of data set: functional, organism-based. To be noted: TDE = time-dependent effect. The procedure, abridged:
as §1

In data set [9] the test system is Mycobacterium tuberculosis. In words: Antitubercular activity against non-replicating Mycobacterium tuberculosis H37Rv assessed as microbial killing at 125 to 250 uM at pH 5.5. Type of data set: functional, organism-based. As to conditions: TDE = time-dependent effect. The method, boiled down:
as §1

Data set [10] relates to Mycobacterium tuberculosis. In words: Antitubercular activity against non-replicating Mycobacterium tuberculosis H37Rv assessed as log reduction in CFU at 10 to 100 uM at pH 4.5 to 6.8 after 7 days. It counts as functional.
Data set [11] deals with Mycobacterium tuberculosis. Briefly: Antitubercular activity against non-replicating Mycobacterium tuberculosis H37Rv assessed as microbial killing at 115 to 230 uM at pH 5.5. Type of data set: functional, organism-based. As to conditions: TDE = time-dependent effect. The procedure, abridged:
as §1

`O=C(Nc1ccc(Cl)cc1Cl)c1ccccc1NS(=O)(=O)c1ccc(Br)cc1`: the result in [1] and in data set [2] was Active. For the compound `NC(=O)c1ccccc1NS(=O)(=O)c1ccc(Br)cc1`, the outcome in [2] was inactive. Also, the Activity entry in data set [3] is “Non-Toxic”.

As for `CCN(C)c1ccccc1C(=O)Nc1ccc(Cl)cc1Cl`, the result in data set [4] was Active. In addition, the Activity result in data set [5] is listed as “Toxic”.

Turning to `O=C(Nc1ccccc1)c1ccccc1NS(=O)(=O)c1ccc(Br)cc1`, the result in data set [2] was Active. In addition, the Activity entry in [6] is on record as “Toxic”. In the case of `CS(=O)(=O)Nc1ccccc1C(=O)Nc1ccc(Cl)cc1Cl`, the Activity result in [7] is “Tde”. Turning to `CN(C(=O)c1ccccc1NS(=O)(=O)c1ccc(Br)cc1)c1ccc(Cl)cc1Cl`, the result in [1] and in data set [2] was Active. The Activity result in data set [6] was “Toxic”. With `Cc1nnc(Sc2ccc3nsnc3c2[N+](=O)[O-])s1`, the Activity result in data set [6] is given as “Toxic”.

As for `O=C(Nc1ccccn1)c1ccccc1NS(=O)(=O)c1ccc(Br)cc1`, the Activity entry in data set [8] is “Tde”. Turning to `O=[N+]([O-])c1c(Sc2ccccn2)ccc2nsnc12`, the Activity result in data set [6] is “Toxic”. `CCNc1ccccc1C(=O)Nc1ccc(Cl)cc1Cl`: the result in [2] was Active. For the same compound, the Activity result in data set [3] is “Non-Toxic”. Take `Cc1ccc(S(=O)(=O)Nc2ccccc2C(=O)Nc2ccc(Cl)cc2Cl)cc1`: the Activity result in data set [9] was “Tde”.

Consider `O=[N+]([O-])c1cc2nc(C(F)(F)F)[nH]c2c2nsnc12`, for which the Activity in [10] was more than 4 log10CFU.

`O=C(Nc1ccc(Cl)cc1)c1ccccc1NS(=O)(=O)c1ccc(Br)cc1`: in [11], the Activity entry was “Tde”. As for `CCCCNC(=O)c1ccccc1NS(=O)(=O)c1ccc(Br)cc1`, the outcome in data set [1] and in data set [2] was Active. Moreover, in [6], the Activity entry is on record as “Toxic”.
